Legend:
Sialin [1] = target: T1, Sialin (Homo sapiens, UniProt Q9NRA2); test: Inhibition of human recombinant-Sialin expressed in HEK293 cells assessed as reduction in [3H]Neu5Ac uptake at 30 to 300 uM incubated for 15 mins by liquid scintillation counting method; type: cell-based
T1 sequence (Q9NRA2 whole entry): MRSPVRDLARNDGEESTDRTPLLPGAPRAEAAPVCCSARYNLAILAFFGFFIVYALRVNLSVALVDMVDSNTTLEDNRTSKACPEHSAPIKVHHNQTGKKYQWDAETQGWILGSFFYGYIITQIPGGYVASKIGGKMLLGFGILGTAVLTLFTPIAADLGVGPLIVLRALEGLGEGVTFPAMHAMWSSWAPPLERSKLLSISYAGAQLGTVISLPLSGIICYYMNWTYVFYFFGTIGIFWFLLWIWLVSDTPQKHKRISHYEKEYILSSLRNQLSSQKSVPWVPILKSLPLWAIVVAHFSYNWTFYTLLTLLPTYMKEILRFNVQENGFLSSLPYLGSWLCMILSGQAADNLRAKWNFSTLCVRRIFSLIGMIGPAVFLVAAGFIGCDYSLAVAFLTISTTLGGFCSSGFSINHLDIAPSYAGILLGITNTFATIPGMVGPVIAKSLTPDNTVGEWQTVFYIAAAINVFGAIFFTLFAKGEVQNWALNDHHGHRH
Method in brief: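 HEK293 cells expressing EGFP-human sialin L22G/L23G (sorting mutant at the plasma membrane), assayed 2 days after lipofection. Uptake of [3H]Neu5Ac (12.5 nM) over 15 min at room temperature in MES-Na+ pH 5.0 with inhibitor added together with tracer. Cells washed twice ice-cold, radioactivity counted by liquid scintillation. Dose-response run in triplicate, two to three independent experiments.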

Sialin [2] = target: T1, Sialin; test: Non-competitive inhibition of human recombinant-Sialin expressed in HEK293 cells assessed as reduction in [3H]Neu5Ac uptake incubated for 15 mins by liquid scintillation counting method; type: cell-based
[3] = Lipophilicity, log Pof the compound; type: physicochemical; conditions: octanol/water

Row | IC50 (Sialin [1]) | Ki (Sialin [2]) | logP [3] | Ki (Sialin [1]) | Structure (SMILES)
1 | 23.3 to 24 µM | 10.2 µM | 4.1 | – | CC(C)C[C@H](NC(=O)OCC1c2ccccc2-c2ccccc21)C(=O)O
2 | – | – | 2.29 | 20 µM | CC(C)C[C@H](NC(=O)N1CCCCCC1)C(=O)N[C@H](Cc1cn(C)c2ccccc12)C(=O)N[C@H](Cc1ccccn1)C(=O)O
3 | 2.4 to 2.9 µM | 7.8 µM | 3.91 | – | O=C(N[C@@H](CSCc1cc(=O)oc2cc(O)ccc12)C(=O)O)OCC1c2ccccc2-c2ccccc21
